# Laboratory results reported in ChEMBL document CHEMBL1938353, “Discovery and optimization of aminopyrimidinones as potent and state-dependent Nav1.7 antagonists” (Bioorg Med Chem Lett, 2012).
# Target: T1, Sodium channel protein type 9 subunit alpha (Homo sapiens, UniProt Q15858)
# Assay: Antagonist activity at 20% inactivated human sodium channel Nav1.7 expressed in human HEK293 cells by patch-clamp electrophysiological assay
# Type: functional, cell-based
# Details: not given; call rule not given here
# Outline: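 Automated PatchXpress electrophysiology on hNav1.7 channels with an average 20% contribution from inactivated channels. Dose-response curves built from single-concentration tests on many cells. IC50 is the average of at least two determinations.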
# T1 sequence (Q15858 whole entry): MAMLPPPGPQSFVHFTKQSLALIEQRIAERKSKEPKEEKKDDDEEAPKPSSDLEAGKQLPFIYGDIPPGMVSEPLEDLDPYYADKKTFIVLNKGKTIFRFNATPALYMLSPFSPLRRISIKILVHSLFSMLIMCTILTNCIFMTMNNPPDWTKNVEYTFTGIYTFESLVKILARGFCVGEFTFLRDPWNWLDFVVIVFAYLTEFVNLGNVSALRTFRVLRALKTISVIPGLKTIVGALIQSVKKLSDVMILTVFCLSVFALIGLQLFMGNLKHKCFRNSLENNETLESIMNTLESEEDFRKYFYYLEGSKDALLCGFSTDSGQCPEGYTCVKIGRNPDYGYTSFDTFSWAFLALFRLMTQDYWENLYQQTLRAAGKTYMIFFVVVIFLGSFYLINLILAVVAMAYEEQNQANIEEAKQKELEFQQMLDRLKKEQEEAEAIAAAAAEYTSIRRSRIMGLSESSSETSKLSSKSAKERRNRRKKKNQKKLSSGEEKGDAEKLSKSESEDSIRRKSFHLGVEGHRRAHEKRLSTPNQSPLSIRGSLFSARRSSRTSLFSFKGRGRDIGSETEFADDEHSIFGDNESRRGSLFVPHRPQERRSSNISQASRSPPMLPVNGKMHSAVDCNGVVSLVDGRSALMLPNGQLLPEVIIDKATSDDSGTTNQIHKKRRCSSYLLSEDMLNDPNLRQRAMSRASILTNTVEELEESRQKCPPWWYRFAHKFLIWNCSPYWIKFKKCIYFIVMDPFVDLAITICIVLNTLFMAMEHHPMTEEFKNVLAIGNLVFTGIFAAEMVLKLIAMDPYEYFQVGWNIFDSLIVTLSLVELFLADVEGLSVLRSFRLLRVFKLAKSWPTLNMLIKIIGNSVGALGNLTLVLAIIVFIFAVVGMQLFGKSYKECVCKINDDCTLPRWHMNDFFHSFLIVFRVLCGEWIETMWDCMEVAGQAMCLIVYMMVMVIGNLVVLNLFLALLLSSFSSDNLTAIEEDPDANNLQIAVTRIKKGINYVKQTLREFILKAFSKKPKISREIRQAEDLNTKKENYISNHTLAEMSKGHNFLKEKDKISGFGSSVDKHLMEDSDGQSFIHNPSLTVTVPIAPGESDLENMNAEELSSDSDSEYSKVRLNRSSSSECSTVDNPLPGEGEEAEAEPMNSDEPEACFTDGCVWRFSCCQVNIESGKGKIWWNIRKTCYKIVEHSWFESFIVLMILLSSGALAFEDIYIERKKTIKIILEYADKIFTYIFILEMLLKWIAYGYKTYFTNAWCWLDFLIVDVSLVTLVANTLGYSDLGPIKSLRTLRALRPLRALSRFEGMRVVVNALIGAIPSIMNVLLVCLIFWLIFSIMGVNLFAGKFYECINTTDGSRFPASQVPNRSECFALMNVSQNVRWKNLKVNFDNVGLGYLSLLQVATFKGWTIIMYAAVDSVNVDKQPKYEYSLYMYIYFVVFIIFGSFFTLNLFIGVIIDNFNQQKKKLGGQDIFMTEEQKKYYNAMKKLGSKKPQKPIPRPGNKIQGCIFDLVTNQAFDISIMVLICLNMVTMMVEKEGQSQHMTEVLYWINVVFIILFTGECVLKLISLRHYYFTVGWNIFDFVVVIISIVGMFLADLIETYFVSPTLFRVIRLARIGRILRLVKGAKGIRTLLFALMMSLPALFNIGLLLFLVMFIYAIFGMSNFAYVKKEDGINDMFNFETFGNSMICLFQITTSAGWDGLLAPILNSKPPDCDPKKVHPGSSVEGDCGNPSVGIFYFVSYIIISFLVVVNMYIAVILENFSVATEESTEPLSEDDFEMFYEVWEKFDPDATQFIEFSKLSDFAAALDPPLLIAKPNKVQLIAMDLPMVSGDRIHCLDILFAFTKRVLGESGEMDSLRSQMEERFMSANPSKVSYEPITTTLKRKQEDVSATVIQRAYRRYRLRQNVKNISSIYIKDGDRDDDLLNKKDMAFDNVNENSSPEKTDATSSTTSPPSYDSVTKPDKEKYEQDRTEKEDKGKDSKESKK
row,IC50 [µM],SMILES
1,2.2,Nc1cc(=O)[nH]c(SCc2ccc(OC(F)(F)F)cc2)n1
2,> 30,CC(C)CSc1nc(N)cc(=O)[nH]1
3,> 30,COc1cc(N)nc(SCc2ccc(C(C)(C)C)cc2)n1
4,1.2,CC(=O)Nc1cc(=O)[nH]c(SCc2ccc(C(C)(C)C)cc2)n1
5,7.8,CC(C)(C)OC(=O)Nc1cc(=O)[nH]c(SCc2ccc(C(C)(C)C)cc2)n1
6,2.5,CC(C)(C)c1ccc(CSc2nc(NC(=O)C3CC3)cc(=O)[nH]2)cc1
7,> 30,CC(C)(C)c1ccc(CSc2nccc(=O)[nH]2)cc1
8,4.7,Nc1cc(=O)[nH]c(SCc2ccc(Cl)cc2)n1
9,> 30,CS(=O)(=O)c1ccc(CSc2nc(N)cc(=O)[nH]2)cc1
10,4.3,CC(C)(C)c1ccc(CSc2nc(N)c(Cl)c(=O)[nH]2)cc1
11,0.94,CCCCCCCSc1nc(N)cc(=O)[nH]1
12,0.68,CC(C)(C)c1ccc(CSc2nc(N)cc(O)n2)cc1
13,> 30,CC(C)(C)c1ccc(CSc2nc(O)cc(=O)[nH]2)cc1
14,> 30,CC(C)(C)c1ccc(CSc2nc3[nH]cnc3c(=O)[nH]2)cc1
15,> 30,N#Cc1ccc(CSc2nc(N)cc(O)n2)cc1
16,> 30,CC(C)(C)c1ccc(CSc2nc(NS(C)(=O)=O)cc(=O)[nH]2)cc1
17,> 30,CC(C)(C)c1ccc(CSc2nc(N)c(N)c(=O)[nH]2)cc1
18,> 30,Cn1c(N)cc(=O)nc1SCc1ccc(C(C)(C)C)cc1
19,0.42,Cn1c(SCc2ccc(C(C)(C)C)cc2)nc(N)cc1=O

# Target: T1, Sodium channel protein type 9 subunit alpha
# Assay: Antagonist activity at 20% inactivated human sodium channel Nav1.7 expressed in human HEK293 cells by manual patch-clamp electrophysiological assay
# Type: functional, cell-based
# Details: not given
# Outline: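 Manual electrophysiology on hNav1.7; holding voltage set, and adjusted as needed during the experiment, to give steady 20% inactivation. […] Values are the average of at least two determinations.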
row,IC50 [nM],SMILES
1,400,CCCCCCCSc1nc(N)cc(=O)[nH]1
2,340,CC(C)(C)c1ccc(CSc2nc(N)cc(O)n2)cc1
3,80,Cn1c(SCc2ccc(C(C)(C)C)cc2)nc(N)cc1=O

# Target: T1, Sodium channel protein type 9 subunit alpha
# Assay: Antagonist activity at non-inactivated human sodium channel Nav1.7 expressed in human HEK293 cells by manual patch-clamp electrophysiological assay
# Type: functional, cell-based
# Details: not given
# Outline: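 Manual electrophysiology on fully noninactivated hNav1.7 with holding voltage set to -140 mV. […] Values are the average of at least two determinations.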
row,IC50 [nM],SMILES
1,1400,CCCCCCCSc1nc(N)cc(=O)[nH]1
2,2200,CC(C)(C)c1ccc(CSc2nc(N)cc(O)n2)cc1
3,500,Cn1c(SCc2ccc(C(C)(C)C)cc2)nc(N)cc1=O

# Target: Sodium channel protein type 5 subunit alpha (Homo sapiens, UniProt Q14524)
# Sequence (Q14524 whole entry): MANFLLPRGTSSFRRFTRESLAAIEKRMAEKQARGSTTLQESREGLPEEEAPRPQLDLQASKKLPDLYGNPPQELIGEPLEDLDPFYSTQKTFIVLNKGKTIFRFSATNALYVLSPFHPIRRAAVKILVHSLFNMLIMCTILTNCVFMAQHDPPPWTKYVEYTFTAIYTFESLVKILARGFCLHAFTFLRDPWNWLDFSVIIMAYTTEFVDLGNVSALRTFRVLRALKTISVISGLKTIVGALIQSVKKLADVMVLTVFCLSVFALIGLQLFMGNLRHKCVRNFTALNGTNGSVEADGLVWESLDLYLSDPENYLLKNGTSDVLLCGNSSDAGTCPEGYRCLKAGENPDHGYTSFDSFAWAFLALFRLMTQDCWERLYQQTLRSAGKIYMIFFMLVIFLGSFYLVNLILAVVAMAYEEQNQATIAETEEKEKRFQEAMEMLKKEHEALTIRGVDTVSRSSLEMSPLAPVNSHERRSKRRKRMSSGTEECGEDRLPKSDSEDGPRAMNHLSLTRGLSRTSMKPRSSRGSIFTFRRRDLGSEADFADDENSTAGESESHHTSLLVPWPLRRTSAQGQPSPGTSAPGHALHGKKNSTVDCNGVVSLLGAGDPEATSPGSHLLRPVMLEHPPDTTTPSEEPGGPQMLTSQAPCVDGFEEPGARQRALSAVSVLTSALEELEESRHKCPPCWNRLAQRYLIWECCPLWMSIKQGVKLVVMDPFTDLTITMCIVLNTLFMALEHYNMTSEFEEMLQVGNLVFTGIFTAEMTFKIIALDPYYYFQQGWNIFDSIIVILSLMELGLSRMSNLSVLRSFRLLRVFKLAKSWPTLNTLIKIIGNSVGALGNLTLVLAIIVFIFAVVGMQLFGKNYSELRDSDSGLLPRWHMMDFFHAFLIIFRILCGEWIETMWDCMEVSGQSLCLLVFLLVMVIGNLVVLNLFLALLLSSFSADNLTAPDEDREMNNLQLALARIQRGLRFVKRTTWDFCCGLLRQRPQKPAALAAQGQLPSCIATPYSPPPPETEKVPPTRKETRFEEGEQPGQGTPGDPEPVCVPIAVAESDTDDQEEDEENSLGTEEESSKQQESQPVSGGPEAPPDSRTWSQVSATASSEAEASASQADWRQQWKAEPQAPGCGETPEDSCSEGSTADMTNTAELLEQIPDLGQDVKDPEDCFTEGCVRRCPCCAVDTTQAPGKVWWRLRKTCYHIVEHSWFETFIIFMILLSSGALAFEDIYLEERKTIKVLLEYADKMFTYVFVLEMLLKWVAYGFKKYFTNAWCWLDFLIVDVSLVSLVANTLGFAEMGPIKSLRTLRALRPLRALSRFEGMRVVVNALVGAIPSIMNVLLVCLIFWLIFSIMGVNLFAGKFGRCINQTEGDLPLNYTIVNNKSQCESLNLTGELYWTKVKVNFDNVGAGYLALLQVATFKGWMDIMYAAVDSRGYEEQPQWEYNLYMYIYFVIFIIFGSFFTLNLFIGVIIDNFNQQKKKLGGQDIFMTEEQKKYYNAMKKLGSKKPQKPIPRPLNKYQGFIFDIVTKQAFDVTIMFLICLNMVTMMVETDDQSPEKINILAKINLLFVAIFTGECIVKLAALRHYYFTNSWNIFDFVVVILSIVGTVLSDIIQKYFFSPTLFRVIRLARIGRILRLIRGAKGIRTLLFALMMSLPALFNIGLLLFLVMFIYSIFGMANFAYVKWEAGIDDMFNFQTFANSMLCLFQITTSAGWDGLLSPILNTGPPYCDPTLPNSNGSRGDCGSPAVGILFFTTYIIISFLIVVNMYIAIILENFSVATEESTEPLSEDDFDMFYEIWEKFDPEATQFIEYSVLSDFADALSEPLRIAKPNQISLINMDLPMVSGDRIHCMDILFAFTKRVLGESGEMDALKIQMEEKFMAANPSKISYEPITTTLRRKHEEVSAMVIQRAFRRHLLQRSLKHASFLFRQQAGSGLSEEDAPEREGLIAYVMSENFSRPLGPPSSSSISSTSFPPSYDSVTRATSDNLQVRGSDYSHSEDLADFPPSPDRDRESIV
# Assay: Antagonist activity at partially inactivated human sodium channel Nav1.5 expressed in human HEK293 cells by patch-clamp electrophysiological assay
# Type: functional, cell-based
# Details: not given
row,SMILES,IC50 [nM]
1,CCCCCCCSc1nc(N)cc(=O)[nH]1,1200
2,CC(C)(C)c1ccc(CSc2nc(N)cc(O)n2)cc1,300
3,Cn1c(SCc2ccc(C(C)(C)C)cc2)nc(N)cc1=O,200

# Target: Voltage-gated inwardly rectifying potassium channel KCNH2 (Homo sapiens, UniProt Q12809)
# Sequence (Q12809 whole entry): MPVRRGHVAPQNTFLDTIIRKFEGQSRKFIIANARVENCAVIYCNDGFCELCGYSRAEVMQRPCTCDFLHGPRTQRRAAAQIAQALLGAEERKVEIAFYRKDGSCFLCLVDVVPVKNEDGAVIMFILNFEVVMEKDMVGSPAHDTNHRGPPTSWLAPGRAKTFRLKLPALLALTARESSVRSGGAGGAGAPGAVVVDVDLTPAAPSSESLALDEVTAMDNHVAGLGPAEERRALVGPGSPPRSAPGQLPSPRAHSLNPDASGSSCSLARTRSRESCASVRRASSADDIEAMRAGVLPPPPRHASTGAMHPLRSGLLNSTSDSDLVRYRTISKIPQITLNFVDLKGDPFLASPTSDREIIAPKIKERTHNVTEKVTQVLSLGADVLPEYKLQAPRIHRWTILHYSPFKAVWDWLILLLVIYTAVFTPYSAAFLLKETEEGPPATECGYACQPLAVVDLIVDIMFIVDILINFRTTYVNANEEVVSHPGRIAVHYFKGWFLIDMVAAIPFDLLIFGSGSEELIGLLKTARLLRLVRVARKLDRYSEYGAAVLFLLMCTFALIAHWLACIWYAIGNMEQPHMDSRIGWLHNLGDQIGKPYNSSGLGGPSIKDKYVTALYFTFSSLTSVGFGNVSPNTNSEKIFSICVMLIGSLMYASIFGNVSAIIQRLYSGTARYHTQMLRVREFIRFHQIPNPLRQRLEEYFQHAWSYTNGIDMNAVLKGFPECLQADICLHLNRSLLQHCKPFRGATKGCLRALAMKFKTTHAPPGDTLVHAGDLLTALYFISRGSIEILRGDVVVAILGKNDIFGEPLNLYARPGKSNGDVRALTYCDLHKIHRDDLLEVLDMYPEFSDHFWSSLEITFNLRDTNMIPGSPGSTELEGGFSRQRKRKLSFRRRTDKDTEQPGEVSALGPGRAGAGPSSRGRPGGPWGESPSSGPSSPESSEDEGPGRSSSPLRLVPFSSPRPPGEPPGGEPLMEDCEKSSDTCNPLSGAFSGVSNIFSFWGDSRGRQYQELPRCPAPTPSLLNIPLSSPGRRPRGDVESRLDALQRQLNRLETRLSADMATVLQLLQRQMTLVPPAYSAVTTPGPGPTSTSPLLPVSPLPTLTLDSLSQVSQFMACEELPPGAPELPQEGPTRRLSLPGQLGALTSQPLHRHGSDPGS
# Assay: Displacement of dofetilide from human ERG
# Details: not given
row,SMILES,Ki [µM]
1,CCCCCCCSc1nc(N)cc(=O)[nH]1,> 15
2,Cn1c(SCc2ccc(C(C)(C)C)cc2)nc(N)cc1=O,> 15

# Tested on: not listed separately
# Assay: Solubility of the compound in simulated intestinal fluid
# Type: physicochemical
# Details: not given
row,solubility [µg/mL],SMILES
1,14,CCCCCCCSc1nc(N)cc(=O)[nH]1
2,67,CC(C)(C)c1ccc(CSc2nc(N)cc(O)n2)cc1
3,14,Cn1c(SCc2ccc(C(C)(C)C)cc2)nc(N)cc1=O

# Tested on: not listed separately
# Assay: Solubility of the compound in phosphate buffer saline
# Type: physicochemical
# Details: phosphate buffered saline
row,solubility [µg/mL],SMILES
1,2,CCCCCCCSc1nc(N)cc(=O)[nH]1
2,5,CC(C)(C)c1ccc(CSc2nc(N)cc(O)n2)cc1
3,10,Cn1c(SCc2ccc(C(C)(C)C)cc2)nc(N)cc1=O

# Tested on: not listed separately
# Assay: Solubility of the compound in 0.01 N HCl
# Type: physicochemical
# Details: not given
row,solubility [µg/mL],SMILES
1,3,CCCCCCCSc1nc(N)cc(=O)[nH]1
2,4,CC(C)(C)c1ccc(CSc2nc(N)cc(O)n2)cc1
3,1,Cn1c(SCc2ccc(C(C)(C)C)cc2)nc(N)cc1=O

# Tested on: MDR1 (P-gp)
# Assay: Apparent permeability across pig LLC-PK1 cells over expressing human MDR1 at 5 uM in presence 0.1 % BSA
# Type: ADME, cell-based, Sus scrofa
# Details: not given
# Outline: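 MDR1-LLC-PK1 pig kidney cells expressing human MDR1. Compound tested at 5 µM with 0.1% BSA. Permeability is the average of the apical-to-basolateral and basolateral-to-apical apparent permeability values.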
row,Papp at 5 µM [×10⁻⁶ cm/s],SMILES
1,21,CCCCCCCSc1nc(N)cc(=O)[nH]1
2,27,CC(C)(C)c1ccc(CSc2nc(N)cc(O)n2)cc1
3,16,Cn1c(SCc2ccc(C(C)(C)C)cc2)nc(N)cc1=O

# Tested on: LLC-PK1
# Assay: Efflux ratio of permeability from […] side in pig LLC-PK1 cells over expressing human MDR1
# Type: ADME, cell-based, Sus scrofa
# Details: not given
# Outline: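 Pig kidney LLC-PK1 cells expressing human MDR1. Compound tested in the presence of 0.1% BSA. Apparent permeability was measured in both the apical-to-basolateral and basolateral-to-apical directions.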
row,Ratio,SMILES
1,1.1,CCCCCCCSc1nc(N)cc(=O)[nH]1
2,1,Cn1c(SCc2ccc(C(C)(C)C)cc2)nc(N)cc1=O

# Tested on: not listed separately
# Assay: Clearance in Sprague-Dawley rat at 0.5 mg/kg, iv
# Type: ADME, organism-based
# Parameters: dose 0.5 mg/kg, route intravenous
# Details: in vivo
row,clearance [mL/min/kg],SMILES
1,108,CCCCCCCSc1nc(N)cc(=O)[nH]1
2,85,CC(C)(C)c1ccc(CSc2nc(N)cc(O)n2)cc1
3,18.3,Cn1c(SCc2ccc(C(C)(C)C)cc2)nc(N)cc1=O

# Tested on: not listed separately
# Assay: Volume of distribution at steady state in Sprague-Dawley rat at 0.5 mg/kg, iv
# Type: ADME, organism-based
# Parameters: dose 0.5 mg/kg, route intravenous
# Details: in vivo, read-out: Vdss
row,Vd [L/kg],SMILES
1,1.3,CCCCCCCSc1nc(N)cc(=O)[nH]1
2,7.9,CC(C)(C)c1ccc(CSc2nc(N)cc(O)n2)cc1
3,2.6,Cn1c(SCc2ccc(C(C)(C)C)cc2)nc(N)cc1=O

# Tested on: not listed separately
# Assay: Half life in Sprague-Dawley rat at 0.5 mg/kg, iv
# Type: ADME, organism-based
# Parameters: dose 0.5 mg/kg, route intravenous
# Details: in vivo
row,half-life [min],SMILES
1,15,CCCCCCCSc1nc(N)cc(=O)[nH]1
2,162,CC(C)(C)c1ccc(CSc2nc(N)cc(O)n2)cc1
3,234,Cn1c(SCc2ccc(C(C)(C)C)cc2)nc(N)cc1=O

# Tested on: Liver microsomes
# Assay: Metabolic stability in human liver microsomes after 15 mins
# Type: ADME, Microsome
# Details: 0.25 h
row,Stability,SMILES
1,Unstable,CC(=O)Nc1cc(=O)[nH]c(SCc2ccc(C(C)(C)C)cc2)n1
2,Unstable,CC(C)(C)c1ccc(CSc2nc(NC(=O)C3CC3)cc(=O)[nH]2)cc1

# Tested on: Liver microsomes
# Assay: Metabolic stability in rat liver microsomes after 15 mins
# Type: ADME, Microsome
# Details: 0.25 h
row,Stability,SMILES
1,Unstable,CC(=O)Nc1cc(=O)[nH]c(SCc2ccc(C(C)(C)C)cc2)n1
2,Unstable,CC(C)(C)c1ccc(CSc2nc(NC(=O)C3CC3)cc(=O)[nH]2)cc1

# Tested on: Hepatocyte
# Assay: Drug metabolism in rat hepatocytes assessed as glucuronide adduct formation at 18.7 mins
# Type: ADME, cell-based
# Details: 0.311667 h
row,Drug metabolism,SMILES
1,Active,CC(C)(C)c1ccc(CSc2nc(N)cc(O)n2)cc1

# Tested on: not listed separately
# Assay: Ratio of drug level in brain to plasma in ip dosed rat
# Type: ADME, organism-based
# Details: brain and plasma, read-out: BPR
row,Kp,SMILES
1,3.3,Cn1c(SCc2ccc(C(C)(C)C)cc2)nc(N)cc1=O

# Species: Rattus norvegicus
# Assay: Toxicity in rat assessed as reduction in total basic movement by open field test
# Type: organism-based
# Parameters: scale not given: the % may be the effect or the level left
# Details: in vivo
row,SMILES,Activity [%]
1,Cn1c(SCc2ccc(C(C)(C)C)cc2)nc(N)cc1=O,81

# Species: Rattus norvegicus
# Assay: Toxicity in rat assessed as complete reduction in rearing behavior by open field test
# Type: organism-based
# Parameters: scale not given: the % may be the effect or the level left
# Details: in vivo
row,SMILES,Activity [%]
1,Cn1c(SCc2ccc(C(C)(C)C)cc2)nc(N)cc1=O,98
